Test results: ChEMBL document CHEMBL1149154, “Comparative molecular field analysis and comparative molecular similarity indices analysis of thalidomide analogues as angiogenesis inhibitors” (2004)

Species on record: Rattus norvegicus
Assay: Inhibition of microvessel outgrowth in the rat aortic ring assay
Type: functional, Aorta
Set-up: concentration or dose not given beside the values
Method in brief: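 Aortic 1 mm cross-sections from 6–8-week-old male Sprague–Dawley rats, periadventitial fat removed, embedded between Matrigel layers (37 °C, 5% CO2). Cultured 24 h in EGM-II, then switched to EBM-II with 2% FBS, amphotericin B and gentamicin. Compounds in DMSO added to medium daily for 4 days (vehicle 0.5% DMSO; carboxyamidotriazole positive control). Microvessel growth photographed on day 5.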

Compound	Inhibition [%]
O=C1c2ccccc2C(=O)N1c1cnc(O)nc1O	5.75
O=C1CC(N2C(=O)c3ccccc3C2=O)C(=O)N1 (centres undefined)	9.75
O=C1c2c(F)c(F)c(F)c(F)c2C(=O)N1c1ccc(F)cc1F	39.75
[N-]=[N+]=NCN1C(=O)CCC(N2C(=O)c3ccccc3C2=O)C1=O (centres undefined)	24.67
CC(C)C(N)C(=O)OCN1C(=O)CCC(N2C(=O)c3ccccc3C2=O)C1=O.Cl (centres undefined)	88
O=C1CCC(N2Cc3ccccc3C2=O)C(=O)N1 (centres undefined)	11.25
CCC1(N2C(=O)c3c(F)c(F)c(F)c(F)c3C2=O)C(=O)NC(=O)N(c2ccccc2)C1=O (centres undefined)	75.75
O=C1c2c(F)c(F)c(F)c(F)c2C(=O)N1c1cnc(O)nc1O	15.25
O=C1c2cccc([N+](=O)[O-])c2C(=O)N1c1cn(-c2ccccc2)c(=O)[nH]c1=O	-23.33
NC(=O)c1ccc[n+](CN2C(=O)CCC(N3C(=O)c4ccccc4C3=O)C2=O)c1.[Cl-] (centres undefined)	29.67
Cl.NCC(=O)OCN1C(=O)CCC(N2C(=O)c3ccccc3C2=O)C1=O (centres undefined)	71.33
O=C1CCC(N2C(=O)c3ccc(O)c(O)c3C2=O)C(=O)N1 (centres undefined)	10.25
NC(Cc1ccccc1)C(=O)OCN1C(=O)CCC(N2C(=O)c3ccccc3C2=O)C1=O (centres undefined)	4
O=C1CCC(N2C(=O)c3cc(O)c(O)cc3C2=O)C(=O)N1 (centres undefined)	38.75
CCOCN1C(=O)CCC(N2C(=O)c3ccccc3C2=O)C1=O (centres undefined)	32
Cc1ccc(C)c2c1C(=O)N(c1ccc(F)cc1F)C2=O	18
NC(=O)C(CCC(=O)O)N1C(=O)c2ccccc2C1=O (centres undefined)	15.25
O=C1c2ccccc2C(=O)N1c1ccc(F)cc1F	-4.75
O=C(O)CN1C(=O)CCC(N2C(=O)c3ccccc3C2=O)C1=O (centres undefined)	39.75
O=C1NC(=O)C(N2C(=O)c3ccccc3C2=O)CC1O (centres undefined)	3.75

Compound	Inhibition [%]
CC(C)(C)OC(=O)C(C(=O)NC(C(=O)O)C(=O)O)N1C(=O)c2ccccc2C1=O (centres undefined)	13.25
COc1cc2c(cc1OC)C(=O)N(C1CCC(=O)NC1=O)C2=O (centres undefined)	23.25
CC(C)(C)OC(=O)NCC(=O)OCN1C(=O)CCC(N2C(=O)c3ccccc3C2=O)C1=O (centres undefined)	40.25
CCC1(N2C(=O)c3ccccc3C2=O)C(=O)NC(=O)N(c2ccccc2)C1=O (centres undefined)	-0.5
O=C(O)CCC(NC(C(=O)O)N1C(=O)c2ccccc2C1=O)C(=O)O (centres undefined)	25.75
O=C(O)CCC(C(=O)O)N1C(=O)c2ccccc2C1=O (centres undefined)	10.75
CC(C(=O)OCN1C(=O)CCC(N2C(=O)c3ccccc3C2=O)C1=O)N(C)C(=O)OC(C)(C)C (centres undefined)	56.5
O=C1CCC(N2C(=O)c3ccccc3C2=O)C(=O)N1CO (centres undefined)	21
CC(C)CCCC(C)C1CCC2C3CC=C4CC(OC(=O)N5C(=O)CCC(N6C(=O)c7ccccc7C6=O)C5=O)CCC4(C)C3CCC12C (centres undefined)	50
O=C(O)C(C(=O)O)N1C(=O)c2ccccc2C1=O	-2
CCC1(N2C(=O)c3cccc([N+](=O)[O-])c3C2=O)C(=O)NC(=O)N(c2ccccc2)C1=O (centres undefined)	1.75
O=C1CCC(NC(=O)C(C(=O)O)N2C(=O)c3ccccc3C2=O)C(=O)N1 (centres undefined)	11.67
O=C1CCC(N2C(=O)c3ccccc3C2=O)C(=O)O1 (centres undefined)	42
CC(C)(C)OC(=O)NC(Cc1ccccc1)C(=O)OCN1C(=O)CCC(N2C(=O)c3ccccc3C2=O)C1=O (centres undefined)	33.75
CC(C)CCCC(C)C1CCC2C3CC=C4CC(OC(=O)CN5C(=O)CCC(N6C(=O)c7ccccc7C6=O)C5=O)CCC4(C)C3CCC12C (centres undefined)	25.25
COCN1C(=O)CCC(N2C(=O)c3ccccc3C2=O)C1=O (centres undefined)	13
NC(=O)CCC(C(=O)O)N1C(=O)c2ccccc2C1=O (centres undefined) [2-PHTHALIMIDOGLUTARAMIC ACID]	1.75
Nc1cccc2c1C(=O)N(C1CCC(=O)NC1=O)C2=O (centres undefined) [POMALIDOMIDE]	5.5
O=C1NCCCC1N1C(=O)c2ccccc2S1(=O)=O (centres undefined) [SUPIDIMIDE]	4.5
